Converted amounts (≈) assume the structure as drawn. The source made the active and inactive calls. The rule behind the calls is not given here.
Columns and labels:
[1] = test system: Enterococcus; assay: Antibacterial activity against vancomycin-resistant Enterococcus CKU-17; type: functional
[2] = test system: Staphylococcus aureus; assay: Antibacterial activity against Staphylococcus aureus; type: functional
[3] = test system: Staphylococcus aureus; assay: Antibacterial activity against methicillin-resistant Staphylococcus aureus; type: functional
[4] = test system: Enterococcus faecalis; assay: Antibacterial activity against Enterococcus faecalis; type: functional
[5] = test system: HeLa; assay: Cytotoxicity against human HeLa cells after 48 hrs by MTT assay; type: functional; conditions: read-out: CD50 (the source's name)
[6] = test system: OVCAR-3; assay: Cytotoxicity against human OVCAR-3 cells after 48 hrs by MTT assay; type: functional; conditions: for CC50: OVCAR-3, 48 h, read-out: CD50 (the source's name)
Summary of the method: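 OVCAR-3 cells were exposed to a range of concentrations for 48 h, and viability was read by MTT colorimetric assay. CD50 was determined by the MTT method. Data are reported as mean ± SD (n = 4).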

[7] = test system: HepG2; assay: Cytotoxicity against human HepG2 cells after 48 hrs by MTT assay; type: functional; conditions: for CC50: HepG2, 48 h, read-out: CD50 (the source's name)
[8] = test system: Escherichia coli; assay: Antibacterial activity against Escherichia coli; type: functional
[9] = test system: OVCAR-3 (Homo sapiens); assay: Cytotoxicity against human OVCAR-3 cells after 48 hrs by MTT assay
[10] = test system: OVCAR-3; assay: Cytotoxicity against human OVCAR-3 cells assessed as half cell death at 4 times CD50 up to 2 hrs by MTT assay; type: functional, cell-based
Summary of the method: (§1)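 OVCAR-3 cells were seeded at 5 × 10^3 per well and grown 24 h. […] Compound was washed out, fresh medium was added, and cells were incubated a further 48 h at 37 °C. Viable cells were read by MTT at OD 570 nm as % of control, mean ± SD (n = 4).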

[11] = test system: OVCAR-3; assay: Cytotoxicity against human OVCAR-3 cells assessed as half cell death at 2 times CD50 after 6 hrs by MTT assay; type: functional, cell-based; summary of the method: as §1
[12] = test system: OVCAR-3; assay: Cytotoxicity against human OVCAR-3 cells assessed as half cell death at CD50 after 24 hrs by MTT assay; type: functional, cell-based; summary of the method: as §1

Row | Molecule | MIC [1] [µg/mL] | MIC [2] [µg/mL] | MIC [3] [µg/mL] | MIC [4] [µg/mL] | CC50 [5] [µg/mL] | CC50 [6] [µg/mL] | CC50 [7] [µg/mL] | MIC [8] [µg/mL] | Activity [6] | Activity [7] | Activity [9] | Activity [10] | Activity [11] | Activity [12]
1 | CN[C@H](CC(C)C)C(=O)N[C@H]1C(=O)N[C@@H](CC(N)=O)C(=O)N[C@H]2C(=O)N[C@H]3C(=O)N[C@H](C(=O)N[C@H](C(=O)O)c4cc(O)cc(O)c4-c4cc3ccc4O)[C@H](O)c3ccc(c(Cl)c3)Oc3cc2cc(c3O[C@@H]2O[C@H](CO)[C@@H](O)[C@H](O)[C@H]2O[C@H]2C[C@](C)(N)[C@H](O)[C@H](C)O2)Oc2ccc(cc2Cl)[C@H]1O [VANCOMYCIN] | > 100 | 1.56 (≈ 1.08 µM) | 1.56 (≈ 1.08 µM) | 3.13 (≈ 2.16 µM) |  |  |  |  |  |  |  |  |  | 
2 | C[C@@H]1C(=O)O[C@H]2[C@H]1CC[C@@]1(C)[C@H](O)CC[C@@](C)(O)[C@H]21 [COLARTIN] | > 800 | > 800 |  | > 800 | 100 (≈ 373 µM) | 100 (≈ 373 µM) | > 100 | > 800 |  |  |  |  |  | 
3 | C=C1C(=O)O[C@@H]2[C@@H]3[C@](C)(CCC[C@@]3(C)O)CC[C@@H]12 [ARBUSCULIN A] |  |  |  |  | 7.5 (≈ 30 µM) | 7.5 (≈ 30 µM) | 10 (≈ 39.9 µM) |  |  |  |  |  |  | 
4 | O=C(N[C@H](CO)[C@H](O)c1ccc([N+](=O)[O-])cc1)C(Cl)Cl [CHLORAMPHENICOL] | 6.25 (≈ 19.3 µM) |  |  | 6.25 (≈ 19.3 µM) |  |  |  |  |  |  |  |  |  | 
5 | C=C1CC[C@H]2C(=C)CC[C@@H]3[C@H](OC(=O)[C@@]3(O)CC(C)=O)[C@@H]12 [LAPPALONE] |  |  |  |  | > 100 | > 100 | > 100 |  |  |  |  |  |  | 
6 | C=C1[C@@H]2[C@H]3OC(=O)C(=C)[C@@H]3CCC(=C)[C@@H]2C[C@H]1O [ISOZALUZANIN C] |  |  |  |  | 13.5 (≈ 54.8 µM) | 7.5 (≈ 30.4 µM) | 15 (≈ 60.9 µM) |  |  |  |  |  |  | 
7 | C=C1C(=O)O[C@@H]2/C=C(\C)CC/C=C(\C)CC[C@@H]12 [COSTUNOLIDE] | 400 (≈ 1720 µM) | 100 (≈ 430 µM) | 200 (≈ 861 µM) | 400 (≈ 1720 µM) | 2 (≈ 8.61 µM) | 2 (≈ 8.61 µM) | 1.6 (≈ 6.89 µM) | > 800 | Dose-dependent effect | Dose-dependent effect | Dose-dependent effect |  |  | 
8 | C=C1CC[C@@H](O)[C@]2(C)CC[C@H]3C(=C)C(=O)O[C@@H]3[C@@H]12 [REYNOSIN] | > 800 | 800 (≈ 3220 µM) | > 800 | > 800 | 7.5 (≈ 30.2 µM) | 7.5 (≈ 30.2 µM) | 11 (≈ 44.3 µM) | > 800 |  |  |  |  |  | 
9 | C=C1[C@@H]2[C@H]3OC(=O)C(=C)[C@@H]3CCC(=C)[C@@H]2C[C@@H]1O [ZALUZANIN C] |  |  |  |  | 22 (≈ 89.3 µM) | 15 (≈ 60.9 µM) | 34 (≈ 138 µM) |  |  |  |  |  |  | 
10 | C=C(CO)[C@@H]1CC[C@@]2(C)CCC[C@@](C)(O)[C@@H]2C1 [ILICIC ALCOHOL] |  |  |  |  | > 100 | > 100 | > 100 |  |  |  |  |  |  | 
11 | C=C1CC[C@@H](O)[C@]2(C)CC[C@@H]3[C@H](OC(=O)[C@H]3C)[C@@H]12 |  |  |  |  | > 100 | 95 (≈ 379 µM) | > 100 |  |  |  |  |  |  | 
12 | C=C1CC[C@@H](O)[C@]2(C)CC[C@@H](C(=C)C(=O)OCC)[C@H](O)[C@@H]12 |  |  |  |  | 75 (≈ 255 µM) | 75 (≈ 255 µM) | 50 (≈ 170 µM) |  |  |  |  |  |  | 
13 | C=C1CC[C@H]2C(=C)CC[C@@H]3[C@H](OC(=O)[C@@]3(O)C[C@]3(C)CCC(=O)[C@]4(C)CC[C@H]5C(=C)C(=O)O[C@@H]5[C@@H]34)[C@@H]12 [LAPPADILACTONE] |  |  |  |  | 1.8 (≈ 3.64 µM) | 2.5 (≈ 5.05 µM) | 2.4 (≈ 4.85 µM) |  | Dose-dependent effect | Dose-dependent effect | Dose-dependent effect | Active | Active | Active
14 | C=C1C(=O)O[C@@H]2[C@H]3C(C)=CC[C@@H](O)[C@]3(C)CC[C@@H]12 [SANTAMARIN] | > 800 | 800 (≈ 3220 µM) | 800 (≈ 3220 µM) | > 800 | 10 (≈ 40.3 µM) | 10 (≈ 40.3 µM) | 7.5 (≈ 30.2 µM) | > 800 |  |  |  |  |  | 
15 | C=C1CC[C@H]2C(=C)CC[C@H]3C(=C)C(=O)O[C@@H]3[C@@H]12 [DEHYDROCOSTUSLACTONE] | > 800 | 400 (≈ 1740 µM) | 800 (≈ 3470 µM) | > 800 | 3.5 (≈ 15.2 µM) | 2.5 (≈ 10.9 µM) | 3.5 (≈ 15.2 µM) | > 800 | Dose-dependent effect | Dose-dependent effect | Dose-dependent effect |  |  | 
16 | GENTAMICIN |  | 0.78 | > 100 |  |  |  |  | 3.13 |  |  |  |  |  | 
17 | C=C1[C@@H]2[C@H]3OC(=O)[C@@H](C)[C@@H]3CCC(=C)[C@@H]2C[C@H]1O |  |  |  |  | 65 (≈ 262 µM) | 65 (≈ 262 µM) | 75 (≈ 302 µM) |  |  |  |  |  |  | 

From ChEMBL document CHEMBL1146590, “Cytotoxic sesquiterpene lactones from the root of Saussurea lappa” (2003)
